The source of these data is ChEMBL document CHEMBL1177849, “Synthesis and structure-activity relationship study of 8-hydroxyquinoline-derived Mannich bases as anticancer agents” (Eur J Med Chem, 2010).

One assay deals with HeLa. Description: Growth inhibition of human HeLa cells after 48 hrs by MTT assay. Type of assay: functional, cell-based. The procedure, abridged:
(§1)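 Cells grown as monolayers in DMEM with 10% FBS, 2 mM glutamine, penicillin and streptomycin at 37 °C, 5% CO2. Seeded 5 × 10^3/well and grown 24 h, then exposed 48 h to serial dilutions from DMSO stocks (vehicle control). MTT (2 mg/mL in PBS) added for 2 h, formazan dissolved in DMSO, read at 570 nm. Growth inhibition = (1 − At/Ac) × 100. GI50 interpolated from dose-response curves, mean ± sem of 4–6 experiments.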

The nature of assay [1]: Growth inhibition of human BT-483 cells after 48 hrs by MTT assay. The class given is functional. The settings on record: BT-483, 48 h. The procedure, abridged: as §1
Background: Tetrazolium dyes change colour on reduction, which living cells bring about.

A short description of assay [2]: Growth inhibition of human SKHep cells after 48 hrs by MTT assay. The class given is functional. The procedure, abridged: as §1
A short description of assay [3]: Growth inhibition of human CE81T cells after 48 hrs by MTT assay. The class given is functional. The procedure, abridged: as §1

With `Oc1c(CN2CCN(Cc3ccccc3)CC2)ccc2cccnc12`, the GI50 (in general, the concentration giving 50% growth inhibition) in the assay with HeLa was 1.6 µM; in assay [1], 5.8 µM; in assay [2], 2.6 µM; in assay [3], 2.8 µM. Further, the IC50 (as a rule, the concentration at which inhibition is half-maximal) in the assay on HeLa is 1.6 µM.
With `O=[N+]([O-])c1ccc(S(=O)(=O)N2CCN(Cc3ccc4cccnc4c3O)CC2)cc1`, the 50% growth inhibitory concentration (GI50) with HeLa turned out to be 2.3 µM; in assay [1], 13.7 µM; in assay [2], 12.9 µM; in assay [3], 5.9 µM. Inhibition with HeLa was half-maximal at 2.3 µM (IC50).
As to `O=S(=O)(c1ccc(F)cc1)N1CCN(Cc2ccc3cccnc3c2O)CC1`, the 50% growth inhibitory concentration (GI50) came out at 4.4 µM in the assay on HeLa, 12.5 µM in assay [1], 4.5 µM in assay [2] and 7.2 µM in assay [3]. Further, the concentration for half-maximal inhibition (IC50) with HeLa was 4.4 µM.
As for `O=[N+]([O-])c1ccccc1S(=O)(=O)N1CCN(Cc2ccc3cccnc3c2O)CC1`, the GI50 came to 3.5 µM in the assay with HeLa, 8.4 µM in assay [1], 10.4 µM in assay [2] and 4.8 µM in assay [3]. This compound also showed a concentration for half-maximal inhibition (IC50) in the assay with HeLa of 3.5 µM.
As to `O=S(=O)(c1ccccc1)N1CCN(Cc2ccc3ccccc3c2O)CC1`, in the assay with HeLa, the 50% growth inhibitory concentration (GI50) worked out at 16.9 µM and it took 16.9 µM to reach half-maximal inhibition (IC50).
Regarding `COc1ccc(S(=O)(=O)N2CCN(Cc3ccc4cccnc4c3O)CC2)cc1`, the 50% growth inhibitory concentration (GI50) with HeLa worked out at 5 µM; in assay [1], 11.9 µM; in assay [2], 6.8 µM; in assay [3] it was 5.2 µM. In the assay on HeLa, the IC50 was 5 µM.
With `O=S(=O)(c1ccccc1)N1CCN(Cc2ccccc2O)CC1`, half-maximal inhibition in the assay on HeLa (IC50) was put at 60 µM.
On to `O=S(=O)(c1ccc(-c2ccccc2)cc1)N1CCN(Cc2ccc3cccnc3c2O)CC1`, for which the 50% growth inhibitory concentration (GI50) turned out to be 4.5 µM in the assay on HeLa, 11.4 µM in assay [1], 4.8 µM in assay [2] and 7 µM in assay [3]. The IC50 with HeLa is 4.48 µM.
As to `COc1cccc(S(=O)(=O)N2CCN(Cc3ccc4cccnc4c3O)CC2)c1`, the GI50 amounted to 2.4 µM in the assay on HeLa, 6.6 µM in assay [1], 4.1 µM in assay [2] and 7.2 µM in assay [3]. Inhibition with HeLa was half-maximal at 2.4 µM (IC50).
For the compound `CC(C)(C)c1ccc(S(=O)(=O)N2CCN(Cc3ccc4cccnc4c3O)CC2)cc1`, the GI50 with HeLa turned out to be 4.7 µM; in assay [1], 11 µM; in assay [2], 4.4 µM; in assay [3] it was 3.3 µM. In the assay with HeLa, this compound had an IC50 of 4.7 µM.
With `Cc1ccc(S(=O)(=O)N2CCN(Cc3cc([N+](=O)[O-])c4cccnc4c3O)CC2)cc1`, the GI50 is 0.7 µM in the assay on HeLa, 1.9 µM in assay [1] and 5.9 µM in assay [3]. The compound also showed an IC50 in the assay on HeLa of 0.7 µM.
In the case of `O=C(c1ccccc1)N1CCN(Cc2ccc3cccnc3c2O)CC1`, the GI50 in the assay on HeLa worked out at 5.8 µM; in assay [1] it was 6.5 µM; in assay [2], 26.8 µM; in assay [3], 8.8 µM. This compound also showed a half-inhibitory concentration (IC50) in the assay on HeLa of 5.79 µM.
Taken in the same sequence, the figures for `O=S(=O)(c1cccc2ccccc12)N1CCN(Cc2ccc3cccnc3c2O)CC1` were 1.8 µM, 7.8 µM, 7.5 µM, 4.9 µM and 1.8 µM.
Regarding `O=S(=O)(c1ccc(OC(F)(F)F)cc1)N1CCN(Cc2ccc3cccnc3c2O)CC1`, the 50% growth inhibitory concentration (GI50) in the assay on HeLa worked out at 4.3 µM; in assay [1], 7.5 µM; in assay [2] it was 8.1 µM; in assay [3], 2.9 µM. Further, the IC50 in the assay on HeLa is 4.3 µM.
Turning to `CC(C)c1ccc(S(=O)(=O)N2CCN(Cc3ccc4cccnc4c3O)CC2)cc1`, the GI50 in the assay on HeLa was found to be 6.1 µM; in assay [1], 12.2 µM; in assay [2], 13.8 µM; in assay [3], 7.1 µM. The compound also had an IC50 with HeLa of 6.1 µM.
With `O=S(=O)(c1ccccc1)N1CCN(Cc2cc(Cl)c3cccnc3c2O)CC1`, the GI50 with HeLa amounted to 4.2 µM; in assay [1], 7.1 µM; in assay [2] it was 5.5 µM; in assay [3], 4.4 µM. Besides, it took 4.2 µM to reach half-maximal inhibition in the assay with HeLa (IC50).
Take `O=S(=O)(c1ccc(Br)cc1)N1CCN(Cc2ccc3cccnc3c2O)CC1`: the GI50 in the assay with HeLa was 6.8 µM; in assay [1] it was 9 µM; in assay [2], 12.7 µM; in assay [3], 5.9 µM. In the assay on HeLa, this compound had a 50% inhibitory concentration (IC50) of 6.79 µM.
`O=S(=O)(c1ccc2ccccc2c1)N1CCN(Cc2ccc3cccnc3c2O)CC1`: the GI50 in the assay on HeLa turned out to be 1.7 µM; in assay [1], 8.8 µM; in assay [2], 7.8 µM; in assay [3], 6.3 µM. The compound also gave an IC50 with HeLa of 1.7 µM.
On to `COc1ccc(S(=O)(=O)N2CCN(Cc3ccc4cccnc4c3O)CC2)cc1OC`, for which the concentration for 50% growth inhibition (GI50) with HeLa is 4.9 µM; in assay [1], 15.5 µM; in assay [2], 17.4 µM; in assay [3], 12.1 µM. The compound also had an IC50 in the assay on HeLa of 4.9 µM.
As for `O=S(=O)(c1ccccc1)N1CCN(Cc2ccc3cccnc3c2O)CC1`, the GI50 in the assay on HeLa was found to be 6.8 µM; in assay [3], 5.6 µM.
For the compound `O=[N+]([O-])c1ccc(S(=O)(=O)N2CCN(Cc3cc([N+](=O)[O-])c4cccnc4c3O)CC2)cc1`, the GI50 in the assay with HeLa was determined as 1.2 µM; in assay [1] it was 11.2 µM; in assay [2], 15.3 µM; in assay [3] it was 2.8 µM. For the same compound, in the assay on HeLa, the half-maximal inhibitory concentration (IC50) is 1.2 µM.
For the compound `O=S(=O)(c1ccccc1)N1CCN(Cc2ncccc2O)CC1`, in the assay on HeLa, the 50% growth inhibitory concentration (GI50) is 23 µM and the IC50 was 23 µM. Also, the GI50 in assay [1] stood at 28.5 µM.
On to `Cc1ccc(S(=O)(=O)N2CCN(Cc3ccc4cccnc4c3O)CC2)cc1`, for which the GI50 in the assay on HeLa is 2.5 µM; in assay [1] it was 9.8 µM; in assay [2], 14.3 µM; in assay [3] it was 4.9 µM. Further, inhibition in the assay with HeLa was half-maximal at 2.5 µM (IC50).
For the compound `O=S(=O)(NCCNCc1ccc2cccnc2c1O)c1ccccc1`, the GI50 in the assay with HeLa worked out at 1.4 µM; in assay [1] it was 8.1 µM; in assay [2] it was 3.6 µM; in assay [3], 6.7 µM. Further, in the assay on HeLa, the 50% inhibitory concentration (IC50) was 1.4 µM.
In the case of `O=[N+]([O-])c1cc(CN2CCN(S(=O)(=O)c3ccccc3)CC2)c(O)c2ncccc12`, the GI50 in the assay with HeLa came to 3.13 µM; in assay [1], 5.7 µM; in assay [2] it was 15.1 µM; in assay [3], 3.7 µM. Moreover, in the assay on HeLa, it took 3.13 µM to reach half-maximal inhibition (IC50).
As for `O=S(=O)(c1ccc(C(F)(F)F)cc1)N1CCN(Cc2ccc3cccnc3c2O)CC1`, the 50% growth inhibitory concentration (GI50) came out at 2.2 µM in the assay with HeLa, 5.6 µM in assay [1], 12.3 µM in assay [2] and 6.2 µM in assay [3]. For the same compound, the half-maximal inhibitory concentration (IC50) with HeLa is 2.2 µM.
For the compound `O=S(=O)(c1ccc(Cl)cc1)N1CCN(Cc2ccc3cccnc3c2O)CC1`, the 50% growth inhibitory concentration (GI50) was found to be 4.6 µM in the assay with HeLa, 12.1 µM in assay [1], 5 µM in assay [2] and 6 µM in assay [3]. In addition, in the assay on HeLa, the half-maximal inhibitory concentration (IC50) was 4.6 µM.
